MBD2 inh = inhibitors of MBD2 binding to methylated DNA, primary screen, biochemical, TR-FRET, DNA-binding domain, human; MBD2 binding to methylated oligonucleotide; inhibition, % at 4.4 µM; 370,000 tested, 0.31% active; in the data active = inhibition above about 13%
Casp6 inh = human caspase-6 inhibitors, primary screen, biochemical, VEID-R110 fluorescence, single point, set 2; purified caspase-6, Z-VEID-R110 cleavage fluorescence; inhibition, % at 12.5 µM; 350,000 tested, 0.53% active; AID 686996, 2013;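 active = mean inhibition across replicates at least about 35%, with every replicate also reaching that limit, limit read from the data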;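 also: 0% = median of neutral control wells and 100% = no fluorescence left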
Target sequence (P55212 24-179 limits assumed): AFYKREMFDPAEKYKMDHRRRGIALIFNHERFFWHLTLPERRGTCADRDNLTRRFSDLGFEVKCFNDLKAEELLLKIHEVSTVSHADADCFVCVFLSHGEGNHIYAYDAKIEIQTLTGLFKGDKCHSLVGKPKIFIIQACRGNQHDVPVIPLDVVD
Target sequence (P55212 194-293 limits assumed): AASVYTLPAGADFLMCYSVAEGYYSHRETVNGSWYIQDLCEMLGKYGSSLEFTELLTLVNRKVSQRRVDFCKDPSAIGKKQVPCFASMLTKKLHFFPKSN
UHRF1 binding = UHRF1 methylated DNA binding inhibitors, primary screen, counter-screen for MBD2 inhibitor project, biochemical, TR-FRET, human UHRF1, single concentration. UHRF1 binding to methylated oligo. E3 ubiquitin-protein ligase UHRF1 (Homo sapiens), Q96T88. AID 687016, 2013. inhibition, % at 4.4 µM. 370,000 tested, 0.75% active; in the data active = inhibition above about 21%;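 also: UHRF1 SRA domain binding a hemimethylated CpG hairpin DNA probe; 0% = median of test compound wells and 100% = reference inhibitor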
LEDGF integ inh = blockers of LEDGF/p75-dependent integrase strand transfer – biochemical, TR-FRET, high throughput, primary screen | HIV-1 integrase (with human LEDGF/p75) | TR-FRET IN-LEDGF/p75 DNA integration, Eu/Cy5 | inhibition, % at 3.7 µM | 370,000 tested, 0.64% active | AID 743269, 2014;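 active = inhibition above the screen-wide mean plus 3 SD, cut at about 13% in these data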;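 also: signal is the Cy5 over europium emission ratio at 671 and 618 nm; 0% = plate median of compound wells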
TDP2 inh = human TDP2 enzyme inhibitors, primary screen, biochemical, epi absorbance, recombinant enzyme; 370,000 tested, 0.34% active; inhibition, % at 12.8 µM; T5PNP hydrolysis, p-nitrophenol absorbance 415 nm; Tyrosyl-DNA phosphodiesterase 2 (Homo sapiens), O95551;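 active = inhibition above the mean of all tested compounds plus 3 SD, set per campaign, cut at about 25% in these data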;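 also: 0% = DMSO with enzyme and 100% = buffer with substrate but no TDP2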
Target sequence (O95551 whole entry, looked up): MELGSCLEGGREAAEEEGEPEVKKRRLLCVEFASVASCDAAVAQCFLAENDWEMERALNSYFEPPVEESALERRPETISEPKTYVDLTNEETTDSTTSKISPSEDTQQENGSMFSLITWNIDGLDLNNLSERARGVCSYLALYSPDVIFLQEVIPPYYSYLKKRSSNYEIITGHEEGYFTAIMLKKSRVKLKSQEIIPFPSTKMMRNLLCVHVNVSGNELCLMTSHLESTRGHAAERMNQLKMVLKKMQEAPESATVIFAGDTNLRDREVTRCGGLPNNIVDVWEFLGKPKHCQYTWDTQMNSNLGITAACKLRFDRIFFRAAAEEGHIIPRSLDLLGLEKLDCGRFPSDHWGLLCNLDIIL
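System: recombinant human TDP2 / Amount: 120 nM TDP2 per well / Also added: 5 mM T5PNP chromogenic substrate / Doses: 12.8 µM single point, 1% DMSO / Incubation: 2 h at 37 °C / Detection: p-Nitrophenol epi absorbance / Evaluation: % inhibition relative to enzyme-containing and enzyme-free wells / Repeats: singlicate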
NSD2 inh = NSD2 histone methyltransferase inhibitors, primary screen, biochemical, AlphaScreen, single concentration, set 2; inhibition, % at 12.5 µM; Histone-lysine N-methyltransferase NSD2 (Homo sapiens), O96028; AID 743445, 2014; 310,000 tested, 0.54% active; NSD2 peptide methylation, 120 min; in the data active = inhibition above about 50%
IN multimer up = HIV-1 IN multimer formation enhancers, counter-screen for LEDGF/p75 integration inhibitor project, biochemical, TR-FRET. shares compounds with LEDGF integ inh. TR-FRET HIV-1 integrase multimerization. activation, % at 7.7 µM. 2,000 tested, 17% active. AID 1053131, 2014; in the data active = activation above about 8.9%
TRFRET interf = TR-FRET optical interference artefacts, confirmation, artefact control for LEDGF/p75-dependent integration inhibitor project, biochemical, HIV-1 IN multimerization; shares compounds with LEDGF integ inh; TR-FRET optical interference counterscreen; inhibition, % at 7.7 µM; 2,000 tested, under 10 active;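 active = inhibition above the mean over all tested compounds plus 3 SD, which no compound reached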;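 also: 0% = integrase with antibodies and DMSO and 100% = antibodies without integrase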
IN-LEDGF confirm = inhibitors of HIV-1 IN-LEDGF/p75 DNA integration, confirmation, biochemical, TR-FRET. shares compounds with LEDGF integ inh. TR-FRET LEDGF/p75-dependent HIV-1 integration. inhibition, % at 3.7 µM. 2,000 tested, 36% active. AID 1053136, 2014; in the data active = inhibition above about 14%
AlphaScreen art = AlphaScreen signal interference with preloaded methylated product, dose response, artefact control for NSD2 inhibitor project, biochemical, cherry-picked samples | shares compounds with NSD2 inh | AlphaScreen artifact counterscreen, preloaded methylated H4 peptide | AC35, µM (series often up to 10 µM), for inactives: top-dose activity change, negative = signal loss | 1,500 tested, 9.4% active; call rule not given here
* marks the source's active call; other numbers are inactive results. Rows were chosen to be rich in hits. Some 1.8% of all compounds tested hit in one or more screens of this group.

How did Cc1ccc(Nc2ccc(N)cc2S(=O)(=O)O)cc1 do in these assays?
MBD2 inh: -1; Casp6 inh: 62*; UHRF1 binding: 3; LEDGF integ inh: 19*; TDP2 inh: 1; NSD2 inh: 15; IN multimer up: 10*; TRFRET interf: -36; IN-LEDGF confirm: 2

Results for O=C1Nc2ccccc2/C1=N\N=C\c1ccc(O)c(O)c1 ?
MBD2 inh: -8; Casp6 inh: 36*; UHRF1 binding: -2; LEDGF integ inh: 45*; TDP2 inh: -12; NSD2 inh: 119*; IN multimer up: 37*; TRFRET interf: -132; IN-LEDGF confirm: 81*; AlphaScreen art: 3µM*

How did CCOc1ccccc1N1CCN(Cc2ccc(OC)c(OC)c2OC)CC1 do in these assays?
MBD2 inh: 0; UHRF1 binding: 1; LEDGF integ inh: 0; TDP2 inh: 3; NSD2 inh: 0

How did O=C([C@@H]1[C@@H](CO)[C@@H]2Cn3c(cccc3=O)[C@@H]2N1CC1CCCC1)N1CCOCC1 do in these assays?
Casp6 inh: 1

Results for O=C(O)C(Cc1c[nH]c2ccccc12)NS(=O)(=O)c1ccc2ccccc2c1 (stereo not drawn) ?
MBD2 inh: -2; Casp6 inh: 25; UHRF1 binding: 0; LEDGF integ inh: -1; TDP2 inh: -4; NSD2 inh: 0

Results for NNC(=O)c1cc(O)c(O)c(O)c1 ?
MBD2 inh: 10; Casp6 inh: 77*; UHRF1 binding: 29*; LEDGF integ inh: 61*; TDP2 inh: -1; NSD2 inh: active; IN multimer up: 39*; TRFRET interf: -197; IN-LEDGF confirm: 63*; AlphaScreen art: -11%

How did C/C(C=Nn1c(-c2ccc(F)cc2)n[nH]c1=S)=C/c1ccco1 do in these assays?
MBD2 inh: -2; UHRF1 binding: -2; LEDGF integ inh: 15*; TDP2 inh: -5; NSD2 inh: 61*; IN multimer up: 0; TRFRET interf: 1; IN-LEDGF confirm: 9; AlphaScreen art: -4%

Results for CSc1nnc(-c2ccco2)c(-c2ccco2)n1 ?
MBD2 inh: 0; Casp6 inh: 48*; UHRF1 binding: 18; LEDGF integ inh: 27*; TDP2 inh: 23; NSD2 inh: 114*; IN multimer up: 5; TRFRET interf: -26; IN-LEDGF confirm: 45*; AlphaScreen art: -8%

How did O=C1C=C(c2c(O)ccc3ccccc23)c2ccccc2C1=O do in these assays?
MBD2 inh: -2; Casp6 inh: 22; UHRF1 binding: 3; LEDGF integ inh: -2; TDP2 inh: 19; NSD2 inh: 112*; AlphaScreen art: -14%

Results for CCN(CC(=O)Nc1c(F)cccc1F)C(=O)c1ccc2ccccc2n1 ?
MBD2 inh: -1; Casp6 inh: 3; UHRF1 binding: 4; LEDGF integ inh: -4; TDP2 inh: 7; NSD2 inh: -1

What do the screens show for `Cc1noc(C)c1NC(=O)N(C)C[C@H]1Oc2c(NS(=O)(=O)c3cn(C)cn3)cccc2C(=O)N([C@H](C)CO)C[C@H]1C`?
Casp6 inh: -1

What do the screens show for `CCOCCCNC(=S)N1CCC(NC(=O)c2ccco2)CC1`?
MBD2 inh: 2; Casp6 inh: 0; UHRF1 binding: 5; LEDGF integ inh: 3; TDP2 inh: -20; NSD2 inh: -4

Results for CSC1=N/C(=C\c2ccc(C)o2)C(=O)S1 ?
MBD2 inh: -11; UHRF1 binding: -4; LEDGF integ inh: 14*; TDP2 inh: -14; NSD2 inh: 9; IN multimer up: 1; TRFRET interf: -5; IN-LEDGF confirm: 6

How did O=C(c1coc(=O)c(Br)c1)N1CCCc2ccccc21 do in these assays?
MBD2 inh: 6; UHRF1 binding: 14; LEDGF integ inh: 19*; TDP2 inh: 1; NSD2 inh: 52*; IN multimer up: -1; TRFRET interf: 4; IN-LEDGF confirm: 17*; AlphaScreen art: -4%

What do the screens show for `Cc1ccc(NC(=O)CNCC2CCCCC2)cc1S(=O)(=O)N(C)C`?
MBD2 inh: 3; Casp6 inh: -1; UHRF1 binding: -1; LEDGF integ inh: 32*; TDP2 inh: 7; IN multimer up: 0; TRFRET interf: 1; IN-LEDGF confirm: -15

Results for CSc1ccc(C2C(C#N)=C(N)Oc3c2ccc(=O)c2c(C)oc(C)c32)cc1 (stereo not drawn) ?
MBD2 inh: -2; UHRF1 binding: -4; LEDGF integ inh: -2; TDP2 inh: -3

Results for CCCCc1cc(=O)oc2cc(OCC(=O)NCC3CCC(C(=O)O)CC3)ccc12 (stereo not drawn) ?
MBD2 inh: 0; Casp6 inh: -1; UHRF1 binding: -2; LEDGF integ inh: 3; TDP2 inh: 3

What do the screens show for `O=C(NC1CCCCC1)c1ccc(S(=O)(=O)NCc2ccco2)cc1`?
MBD2 inh: 1; UHRF1 binding: 1; LEDGF integ inh: 4; TDP2 inh: -11; NSD2 inh: 55*; AlphaScreen art: -7%

What do the screens show for `CC(C)C(=O)NCCCc1ccccc1`?
MBD2 inh: 3; UHRF1 binding: 1; LEDGF integ inh: 1; TDP2 inh: 0; NSD2 inh: -2
